# Screens (PubChem BioAssay)
# OXTR potentiator: human OXTR potentiators, primary screen, fluorescence, CHO-OTR cells, Fluo-8 calcium; Fluo-8 calcium fluorescence, potentiator mode; 0% = oxytocin EC15, 100% = EC100; activation, % at 3 µM; hit rate 0.061% among 320,000;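 active = activation above that plate's cutoff, the mean activation of tested compounds plus 3 SD, cut at about 6.6% in these data, passing the limit was not always enough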;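 note: 100% uses oxytocin at 75 nM as the full agonist control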
# Target sequence (P30559 whole entry, looked up): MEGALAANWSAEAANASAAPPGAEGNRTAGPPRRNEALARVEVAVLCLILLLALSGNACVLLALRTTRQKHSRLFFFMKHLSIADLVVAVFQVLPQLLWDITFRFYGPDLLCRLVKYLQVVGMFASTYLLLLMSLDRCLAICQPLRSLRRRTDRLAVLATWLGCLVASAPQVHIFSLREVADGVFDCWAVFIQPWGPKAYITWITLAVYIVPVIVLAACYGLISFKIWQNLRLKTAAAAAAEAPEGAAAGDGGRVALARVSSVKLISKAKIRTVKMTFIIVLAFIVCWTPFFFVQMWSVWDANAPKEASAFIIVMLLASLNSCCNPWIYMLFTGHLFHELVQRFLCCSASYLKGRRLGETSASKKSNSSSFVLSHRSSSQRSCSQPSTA
#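 Material: human OTR in CHO cells. Compound: 3.0 µM, one dose. Timing: compound 6 min at room temperature before oxytocin, 100 s read. Evaluation: % activation of max/min ratio relative to oxytocin controls. Replication: single well per compound, singlicate. Signal: Fluo-8 calcium dye fluorescence.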
# TAAR1 antagonist: human TAAR1 antagonists, primary screen, Fluo-8 calcium fluorescence, CHO RD-HGA16 cells | Trace amine-associated receptor 1 (Homo sapiens), Q96RJ0 | hit rate 1.5% among 360,000 | inhibition, % at 3 µM | antagonist;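 active = inhibition above a per-plate cutoff, the mean inhibition of test compounds on that plate plus 3 SD, cut at about 49% in these data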;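 note: 0% = DMSO plus EC80 beta-PEA response and 100% = DMSO alone without agonist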
#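 Test system: hTAAR1-expressing CHO RD-HGA16 cells, Gα16-coupled; Probe or stimulus: EC80 β-phenethylamine stimulus; Compound dosing: single nominal final test compound concentration of 3 µM; Timing: 140 s kinetic read after compound, 140 s after agonist; Signal: Fluo-8 calcium-sensitive fluorescence; Measure: % inhibition of agonist calcium response; Controls: DMSO and EC80 PEA controls.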
# V1R ag counter: agonists of human V1a receptor, primary screen, counter-screen for OXTR agonist project, fluorescence, CHO-V1R cells | Vasopressin V1a receptor (Homo sapiens), P37288 | Fluo-8 calcium fluorescence, agonist mode; 0% DMSO, 100% 3 nM vasopressin | activation, % at 3 µM | hit rate 0.25% among 320,000;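 active = activation above the mean activation of all tested compounds plus 3 SD, per screening run, cut at about 20% in these data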;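 note: signal is peak over basal fluorescence ratio across a 100 second FLIPR read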
# OXTR agonist: human OXTR agonists, primary screen, fluorescence, CHO-OTR cells, Fluo-8 calcium. activation, % at 3 µM. hit rate 0.32% among 320,000. Oxytocin receptor (Homo sapiens), P30559. Fluo-8 calcium fluorescence; normalized: DMSO 0%, oxytocin 100%;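 active = activation above the mean of all tested compounds plus 3 SD, cutoff set per screening run, cut at about 20% in these data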;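 note: peak over basal fluorescence ratio from a 100 s FLIPR kinetic read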
# TAAR1 agonist: human TAAR1 agonists, primary screen, Fluo-8 calcium fluorescence, CHO RD-HGA16 cells; hit rate 0.99% among 360,000; activation, % at 3 µM; vehicle wells 0%, saturating PEA agonist 100%;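 active = activation above the mean activation of all test compounds in the run plus 3 SD, cut at about 38% in these data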
#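 System: CHO RD-HGA16 cells carrying human TAAR1 plus Gα16; Incubation: 17-24 h seeding, 75 min 37 °C dye, 30 min RT; Measured by: Fluo-8 fluorescence, 5 s baseline then 140 s kinetic read; Control set: DMSO and PEA EC100; Replication: single well for each compound.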
# TAAR1 ag confirm: human TAAR1 agonists, retest of hits, confirmation, Fluo-8 calcium fluorescence, CHO RD-HGA16 cells; shares compounds with TAAR1 agonist; scaled: DMSO 0%, maximal phenethylamine 100%; activation, % at 3 µM; hit rate 82% among 2,400; AID 651783, 2012;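 active = activation above a cutoff set at the run's mean compound activation plus 3 SD, cut at about 39% in these data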
# Ga16 nonsel ag: nonselective calcium mobilization agonists, CHO-Ga16 cells, counter-screen for hTAAR1 agonist project, cell-based, fluorescence, CHO-Ga16 parental line. activation, % at 3 µM. shares compounds with TAAR1 agonist. Fluo-8 calcium fluorescence; normalized to maximal ATP response, DMSO zero. hit rate 50% among 2,400. AID 651787, 2012;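 active = activation above the run cutoff, the mean activation over all tested wells plus 3 SD, cut at about 12% in these data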;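 note: 0% = DMSO wells and 100% = maximal ATP response on the peak over basal ratio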
# TAAR1 desens: TAAR1 desensitization by agonist hits, confirmation, counter-screen for TAAR1 agonist project, cell-based, fluorescence, tachyphylaxis. hit rate 46% among 2,400. inhibition, % at 3 µM. shares compounds with TAAR1 agonist. CHO RD-HGA16 hTAAR1, Fluo-8 calcium, beta-PEA response inhibition;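 active = inhibition above the run cutoff, the mean inhibition of all test compounds plus 3 SD, cut at about 49% in these data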;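 note: beta-PEA stimulus applied at its EC80; loss of beta-PEA calcium signal after compound pretreatment read as receptor desensitization; 0% = DMSO with beta-PEA at EC80 and 100% = DMSO alone without agonist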
# Ga16 nonsel ant: inhibition of ATP-evoked calcium response in CHO-Ga16 cells, counter-screen for TAAR1 agonist project, cell-based, fluorescence | hit rate 39% among 2,400 | shares compounds with TAAR1 agonist | inhibition, % at 3 µM | CHO-Ga16 ATP-induced calcium, Fluo-8 fluorescence | AID 651952, 2012;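 active = inhibition above the plate's mean compound inhibition plus 3 SD, computed per plate, cut at about 22% in these data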;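 note: 0% = EC80 ATP with DMSO and 100% = DMSO wells without ATP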
# Numbers without * were called inactive; . = no result shown. An excerpt weighted towards active compounds, which were near 2.3% of everything screened.
SMILES,OXTR potentiator,TAAR1 antagonist,V1R ag counter,OXTR agonist,TAAR1 agonist,TAAR1 ag confirm,Ga16 nonsel ag,TAAR1 desens,Ga16 nonsel ant
Cc1cc(C)nc(OC(C(=O)O)C(OCc2ccccc2)(c2ccccc2)c2ccccc2)n1 (stereo unspecified),-7,2,0,-1,113*,136*,58*,9,-7
Cc1ccc2nc(C(F)(F)F)c(C#N)c(N)c2c1,1,-3,1,0,9,.,.,.,.
C[C@@H](C(=O)NCCc1ccccc1)N1C(=O)N2CCc3c([nH]c4ccccc34)[C@@]2(C)C1=O,-4,68*,0,3,71*,68*,5,31,13
Cc1ccccc1OCCC(=O)Nc1cc(S(=O)(=O)N2CCCCC2)ccc1N1CCN(C)CC1,.,49*,.,.,90*,105*,73*,78*,59*
O=C(NC(=S)Nc1ccccc1N1CCCCC1)c1ccc(-c2cccc([N+](=O)[O-])c2)o1,-1,-10,0,-1,4,.,.,.,.
CCc1ccccc1NC(=O)N1CCc2ccccc2C1,.,55*,.,.,80*,96*,4,82*,2
Cc1cc(C)nc(OC(C(=O)O)C(OCCC(C)C)(c2ccccc2)c2ccccc2)n1 (stereo unspecified),-3,18,-1,-2,89*,127*,92*,30,13
CCN(c1ccc(OCC(=O)OCC(=O)c2c(N)n(C)c(=O)n(C)c2=O)cc1)S(=O)(=O)c1ccccc1,-11,-21,2,4,3,.,.,.,.
CC(C)(C)c1ccc(C2(C)NC(=O)N(CC(=O)c3ccc[nH]3)C2=O)cc1 (stereo unspecified),-12,-13,10,14,56*,35,13*,22,18
S=C(Nc1cccc(Cl)c1Cl)NC1CCN(Cc2ccccc2)CC1,.,7,.,.,19,.,.,.,.
O=C(O)c1ccc(N/N=C/C(Br)=C/c2ccccc2)cc1,-5,60*,5,5,122*,33,19*,34,21
Cc1cc2c(cc(C(=O)OCC(=O)NC3CCCCC3)n2C)o1,.,52*,.,.,67*,23,34*,52*,42*
O=[N+]([O-])c1cc(/C=N\Nc2nc(-c3ccccc3)cs2)ccc1O,-17,36,2,4,69*,44*,53*,37,29*
CC(C)Cn1c(SCC(=O)N2CCc3ccccc3C2)nc(O)cc1=O,-7,.,1,1,.,.,4,.,2
COc1ccc(NC(=O)/C(C#N)=C\c2ccc(N3CCOCC3)o2)cc1,-36,76*,117*,70*,135*,49*,60*,65*,62*
COc1ccc(CC(N)c2csc(Nc3cc(Oc4ccccc4)ncn3)n2)cc1 (stereo unspecified),.,35,.,.,56*,58*,32*,52*,42*
CN(C)S(=O)(=O)N1CCC(Oc2ccc(C(=O)N3CCCCCCC3)cc2)CC1,-11,2,9,7,4,.,.,.,.
COc1ccc(C)cc1NC(=O)CC1COc2ccccc2O1 (stereo unspecified),-11,6,0,-2,-2,.,.,.,.
NS(=O)(=O)c1ccc(CCNc2cc(=O)n(Cc3ccc(F)cc3)c(=O)[nH]2)cc1,-2,17,1,-1,2,.,.,.,.
S=C1NCN(CCc2ccccc2)CN1,-10,14,1,-1,87*,101*,22*,46,0
COc1cccc2c(=O)n(CC(=O)Nc3cccc(F)c3)ccc12,-8,26,0,-1,61*,46*,40*,16,12
CCOC(=O)c1c(C)[nH]c(C(=O)/C(C#N)=C/c2ccc(OC)c(OC)c2)c1C,-8,-27,0,0,8,.,.,.,.
N#CCc1ccc(OCCCN2CCC(C(O)(c3ccccc3)c3ccccc3)CC2)cc1,.,9,.,.,24,.,.,.,.
CCCCNC(=O)c1onc(CSc2ccc(C(C)C)cc2)c1C(=O)O,-4,10,5,2,2,.,.,.,.
CCOC(=O)c1c(C)[nH]c(C(=O)CN2C(=O)NC(C)(c3ccc(C)cc3)C2=O)c1C (stereo unspecified),-25,9,20,19,97*,102*,50*,58*,33*
SMILES,OXTR potentiator,TAAR1 antagonist,V1R ag counter,OXTR agonist,TAAR1 agonist,TAAR1 ag confirm,Ga16 nonsel ag,TAAR1 desens,Ga16 nonsel ant
CCCNC(=O)C1(C)CCCN(CCC(=O)c2ccccc2)C1 (stereo unspecified),.,5,.,.,0,.,.,.,.
C=CCn1c(=O)[nH]c2nc3cc(N=CN(C)C)c(C)cc3nc2c1=O,-9,31,13,17,90*,13,45*,11,23*
Cc1ccc(-c2csc(C(O)c3ccc(F)cc3)n2)cc1C (stereo unspecified),.,16,.,.,0,.,.,.,.
Cc1ccc(S(=O)(=O)n2nc(OC(=O)c3ccccc3C)cc2N)cc1,-5,13,-1,1,48*,53*,32*,14,23*
Cn1c(=O)c2c(nc(Oc3ccccc3Br)n2C)n(C)c1=O,.,-4,.,.,3,.,.,.,.
COc1ccc2cc(CN(CCc3ccccc3)Cc3nnnn3Cc3ccco3)c(=O)[nH]c2c1,-19,49*,0,0,80*,46*,8,49*,27*
c1ccc2c(Cn3ccnc3)c[nH]c2c1,3,13,0,3,54*,71*,4,36,7
Cc1nc(N)c2c(Cc3cccc4ccccc34)nn(C(C)(C)C)c2n1,-14,-22,7,0,47*,41*,7,-13,-14
Cc1nc2ccc(S(=O)(=O)Nc3cc(-c4nc5cccnc5s4)ccc3C)cc2s1,-4,43,-1,-1,3,.,.,.,.
O=C(NCc1ccccc1Cl)c1ccc(NC2=NC3CS(=O)(=O)CC3S2)cc1 (stereo unspecified),0,1,0,-1,0,.,.,.,.
